Sampled rows, rich in hits. Any-hit rate of the full collection: about 4.5%.
OX1R antag-1 = OX1R (HCRTR1) antagonists, primary screen, fluorescence, CHO/OX1R cells, Fluo-8 calcium, orexin A; Orexin/Hypocretin receptor type 1 (Homo sapiens), O43613; Fluo-8 calcium fluorescence; inhibition, % at 5 µM; hit rate 0.43% among 330,000; AID 434989, 2010;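 active = inhibition above its plate's threshold, mean inhibition of all tested compounds on the plate plus 3 SD, cut at about 37% in these data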
Target sequence (O43613 whole entry, looked up): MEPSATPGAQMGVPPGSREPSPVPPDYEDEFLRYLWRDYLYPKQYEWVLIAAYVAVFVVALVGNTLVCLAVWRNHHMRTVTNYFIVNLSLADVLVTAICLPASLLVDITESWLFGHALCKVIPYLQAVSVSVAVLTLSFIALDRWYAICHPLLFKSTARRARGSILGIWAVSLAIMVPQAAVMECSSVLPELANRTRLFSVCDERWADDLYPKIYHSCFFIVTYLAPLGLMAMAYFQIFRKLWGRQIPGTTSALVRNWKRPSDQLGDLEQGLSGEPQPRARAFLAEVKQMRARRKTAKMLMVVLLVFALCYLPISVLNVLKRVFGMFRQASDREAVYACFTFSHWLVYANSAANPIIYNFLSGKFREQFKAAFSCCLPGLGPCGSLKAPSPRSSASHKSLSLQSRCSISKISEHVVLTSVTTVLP
TAAR1 antag = human TAAR1 antagonists, primary screen, Fluo-8 calcium fluorescence, CHO RD-HGA16 cells; Trace amine-associated receptor 1 (Homo sapiens), Q96RJ0; antagonist; inhibition, % at 3 µM; hit rate 1.5% among 360,000;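 active = inhibition above a per-plate cutoff, the mean inhibition of test compounds on that plate plus 3 SD, cut at about 49% in these data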
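Material: RD-HGA16 CHO cells with stable hTAAR1 and Gα16; Dosing: single nominal final test compound concentration of 3 µM; Schedule: seeding 17-24 h prior, 75-min 37 °C, 30-min RT dye loading; Detection: kinetic Fluo-8 calcium fluorescence measurement; Measure: % inhibition from peak post-agonist over basal fluorescence ratio; Benchmarks: vehicle and agonist controls.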
GPR7 antag = GPR7 receptor antagonists, primary screen, cell-based, fluorescence, single concentration. GPR7-expressing cells, fluorescence antagonist assay. inhibition, % at 4.4 µM. hit rate 1.1% among 290,000. AID 1861, 2009; in the data active = inhibition above about 16%, passing the limit was not always enough;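 note: cells stimulated with the agonist NPW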
Target sequence (P48145 whole entry, looked up): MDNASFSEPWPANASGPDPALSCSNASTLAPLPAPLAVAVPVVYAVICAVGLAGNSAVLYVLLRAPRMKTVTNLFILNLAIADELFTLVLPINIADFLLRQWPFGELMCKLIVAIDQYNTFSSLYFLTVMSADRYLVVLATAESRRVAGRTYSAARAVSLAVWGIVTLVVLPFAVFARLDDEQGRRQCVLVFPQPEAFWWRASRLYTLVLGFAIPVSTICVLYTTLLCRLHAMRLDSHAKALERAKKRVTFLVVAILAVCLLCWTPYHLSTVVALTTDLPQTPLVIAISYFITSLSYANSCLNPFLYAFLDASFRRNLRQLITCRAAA
CHO parental Ca = ATP-evoked calcium signal inhibitors, parental CHO, primary screen, counter-screen for OX1R antagonist project, cell-based, fluorescence, Fluo-8 calcium dye. parental CHO-K1, ATP-induced calcium, Fluo-8 fluorescence. hit rate 0.63% among 330,000. inhibition, % at 5.6 µM;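 active = inhibition above that plate's mean sample inhibition plus 3 SD, cut at about 26% in these data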
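Test system: untransfected parental CHO cell line; also added: ATP stimulus; dosing: 5.6 µM, single dose; signal: calcium-sensitive Fluo-8 fluorescence; measure: percent inhibition of ATP-evoked calcium rise, normalized to controls; benchmarks: low control ATP plus DMSO, high control DMSO only; replication: one well per compound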
OX1R antag-2 = antagonists of human orexin 1 receptor (OX1R). Orexin/Hypocretin receptor type 1 (Homo sapiens), O43613. OX1R-expressing cells, FRET antagonist read-out. inhibition, % at 6.6 µM. hit rate 1.8% among 330,000. AID 485270, 2010; in the data active = inhibition mostly above about 38%, no sharp cut-off; inactive = mostly below about 40%
TAAR1 ag = human TAAR1 agonists, primary screen, Fluo-8 calcium fluorescence, CHO RD-HGA16 cells; vehicle wells 0%, saturating PEA agonist 100%; Trace amine-associated receptor 1 (Homo sapiens), Q96RJ0; activation, % at 3 µM; hit rate 0.99% among 360,000;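 active = activation above the mean activation of all test compounds in the run plus 3 SD, cut at about 38% in these data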
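Assay system – CHO-derived RD-HGA16 cells with stable Gα16 and human TAAR1 · Compound dosing – one-point dosing at 3 µM (nominal) · Incubation – 17-24 h seeding, 75 min 37 °C dye, 30 min RT · Measured by – kinetic Fluo-8 calcium fluorescence · Control set – DMSO vehicle as 0%, PEA at EC100 as 100% · Repeats – single well for each compound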
TAAR1 ag confirm = human TAAR1 agonists, retest of hits, confirmation, Fluo-8 calcium fluorescence, CHO RD-HGA16 cells; shares compounds with TAAR1 ag; scaled: DMSO 0%, maximal phenethylamine 100%; activation, % at 3 µM; hit rate 82% among 2,400; AID 651783, 2012;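 active = activation above a cutoff set at the run's mean compound activation plus 3 SD, cut at about 39% in these data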
Ga16 nonsel ag = nonselective calcium mobilization agonists, CHO-Ga16 cells, counter-screen for hTAAR1 agonist project, cell-based, fluorescence, CHO-Ga16 parental line; hit rate 50% among 2,400; Fluo-8 calcium fluorescence; normalized to maximal ATP response, DMSO zero; activation, % at 3 µM; shares compounds with TAAR1 ag;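 active = activation above the run cutoff, the mean activation over all tested wells plus 3 SD, cut at about 12% in these data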
TAAR1 desensitize = TAAR1 desensitization by agonist hits, confirmation, counter-screen for TAAR1 agonist project, cell-based, fluorescence, tachyphylaxis; shares compounds with TAAR1 ag; hit rate 46% among 2,400; AID 651951, 2012; CHO RD-HGA16 hTAAR1, Fluo-8 calcium, beta-PEA response inhibition; inhibition, % at 3 µM;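 active = inhibition above the run cutoff, the mean inhibition of all test compounds plus 3 SD, cut at about 49% in these data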;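 note: beta-PEA stimulus applied at its EC80; loss of beta-PEA calcium signal after compound pretreatment read as receptor desensitization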
Ga16 antag count = inhibition of ATP-evoked calcium response in CHO-Ga16 cells, counter-screen for TAAR1 agonist project, cell-based, fluorescence. shares compounds with TAAR1 ag. AID 651952, 2012. CHO-Ga16 ATP-induced calcium, Fluo-8 fluorescence. inhibition, % at 3 µM. hit rate 39% among 2,400;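 active = inhibition above the plate's mean compound inhibition plus 3 SD, computed per plate, cut at about 22% in these data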
Large screens that a line does not name were inactive (follow-up assays come after a bar, where shown).

COc1cc(C(=S)N2CCCC2)ccc1OCc1ccccc1	none
COc1cc(C(c2sc3nc(C)nn3c2O)N2CCc3ccccc3C2)cc(OC)c1OC (stereo not drawn)	TAAR1 ag 45.4 | TAAR1 ag confirm 45.2 | Ga16 nonsel ag inactive | TAAR1 desensitize inactive | Ga16 antag count inactive
N/C(=N\N=C/c1ccc(F)cc1)N/N=C\c1ccc(F)cc1	TAAR1 antag 63, TAAR1 ag 70 | TAAR1 ag confirm 81 | Ga16 nonsel ag inactive | TAAR1 desensitize 77 | Ga16 antag count inactive
C=CCNc1nc(Nc2ccc(OC)c(OC)c2)c2sc(-c3ccccc3)cc2n1	none (no result: OX1R antag-1, GPR7 antag, CHO parental Ca, OX1R antag-2)
COc1ccccc1NC(=O)C1CCN(C(=O)c2ccco2)CC1	none
O=C(Nc1ccccc1N1CCCCC1)C1CCN(C(=O)c2ccc(Cl)cc2)CC1	none (no result: GPR7 antag)
COc1ccc(/C=C/CN2CCC(C(=O)NC(c3ccc(F)cc3)c3ccc4ccccc4n3)CC2)cc1 (stereo not drawn)	TAAR1 ag 47 (no result: OX1R antag-1, GPR7 antag, CHO parental Ca, OX1R antag-2) | TAAR1 ag confirm 40 | Ga16 nonsel ag 23 | TAAR1 desensitize inactive | Ga16 antag count 26
Cc1ccc(NC(=S)N/N=C/c2ccc(Cl)c([N+](=O)[O-])c2)cc1	none
C[C@@H]1ON(C)[C@H]2C[C@H]3c4cc(-c5ccc6c(c5)OCO6)ccc4CCN3C[C@@H]12	none (no result: OX1R antag-1, GPR7 antag, CHO parental Ca, OX1R antag-2)
COc1ccccc1CCNS(=O)(=O)CCNC(=O)c1ccc2c(c1)OCO2	TAAR1 ag 74.0 (no result: GPR7 antag) | TAAR1 ag confirm 90.8 | Ga16 nonsel ag inactive | TAAR1 desensitize 73.3 | Ga16 antag count inactive
CCN1CCc2nc3sc(C(=O)N4CCc5ccccc5C4)c(N)c3cc2C1	TAAR1 ag 79.7 | TAAR1 ag confirm 66.8 | Ga16 nonsel ag inactive | TAAR1 desensitize inactive | Ga16 antag count inactive
O=C1c2cccc3cc([N+](=O)[O-])cc(c23)C(=O)N1CCN1CCCC1	none (no result: OX1R antag-1, CHO parental Ca, OX1R antag-2)
Cc1noc(C)c1COC(=O)c1ccc(F)c(S(=O)(=O)N2CCCCC2)c1	none
CC(C)c1c(C(=O)N/N=C/c2cccs2)nnn1-c1nonc1N	TAAR1 ag 90 | TAAR1 ag confirm 108 | Ga16 nonsel ag 72 | TAAR1 desensitize inactive | Ga16 antag count inactive
C[C@H]1COC(=O)[C@H](Cc2ccc(F)cc2)C/C=C\C[C@@H](CC(=O)N(CCO)Cc2ccccc2)C(=O)N1	none (no result: GPR7 antag)
O=C(NCCc1cccs1)c1ccc(CS(=O)Cc2ccc(Cl)cc2)o1 (stereo not drawn)	TAAR1 ag 56 | TAAR1 ag confirm 62 | Ga16 nonsel ag inactive | TAAR1 desensitize inactive | Ga16 antag count inactive
O=C(N[C@H](C(=O)N1CCC[C@H]1C(=O)NCCc1ccccc1Cl)c1ccccc1)c1cccs1	none (no result: OX1R antag-1, TAAR1 antag, GPR7 antag, CHO parental Ca, OX1R antag-2, TAAR1 ag) | Ga16 nonsel ag inactive | Ga16 antag count inactive
COc1ccccc1N1CCN(Cc2cc3c(cc2O)OCO3)CC1	none
O=C(Nc1cc(=O)c2ccccc2o1)N1CCCCC1	none
CC(C)=NNc1nc2c(c(=O)[nH]c(=O)n2C)n1CCc1ccccc1	TAAR1 ag 46.9 | TAAR1 ag confirm inactive | Ga16 nonsel ag inactive | TAAR1 desensitize inactive | Ga16 antag count inactive
COc1cccc(-c2c(C(=O)N/N=C(\C)c3ccc(Cl)s3)nnn2-c2nonc2N)c1	TAAR1 antag 59.0, TAAR1 ag 88.9 | TAAR1 ag confirm 81.9 | Ga16 nonsel ag 52.3 | TAAR1 desensitize 64.1 | Ga16 antag count 38.9
Cc1cnc([N+](=O)[O-])n1CCOC(=O)NC(=O)c1ccccc1Cl	none
COc1ccc2noc3c2c1C(=O)c1ccccc1-3	OX1R antag-1 51, TAAR1 antag 67, CHO parental Ca 51, OX1R antag-2 100, TAAR1 ag 150 (no result: GPR7 antag) | TAAR1 ag confirm 74 | Ga16 nonsel ag 63 | TAAR1 desensitize 75 | Ga16 antag count 61
CC1=CC(C)(C)N(C(=O)c2ccccc2)c2ccc(C)cc21	TAAR1 antag 52.2, TAAR1 ag 65.3 (no result: OX1R antag-1, CHO parental Ca, OX1R antag-2) | TAAR1 ag confirm 71.0 | Ga16 nonsel ag 42.5 | TAAR1 desensitize 68.9 | Ga16 antag count 52.5
CCOc1ccc(S(=O)(=O)Nc2cccc(C(=O)NCC(c3ccccc3)N(C)C)c2)cc1 (stereo not drawn)	TAAR1 ag 58.2 (no result: GPR7 antag) | TAAR1 ag confirm inactive | Ga16 nonsel ag 23.3 | TAAR1 desensitize inactive | Ga16 antag count 26.4
COC(=O)Nc1sc2c(c1C(=O)NCc1ccco1)CCC2	none
Cc1cc(Br)cn2c(Cc3ccccc3C(F)(F)F)c(-c3cccc(Cl)c3)nc12	none (no result: OX1R antag-1, GPR7 antag, CHO parental Ca, OX1R antag-2)
N#Cc1c(N)sc2c1CCN(CCc1ccccc1)C2	TAAR1 ag 79 | TAAR1 ag confirm 84 | Ga16 nonsel ag inactive | TAAR1 desensitize 64 | Ga16 antag count inactive
CCOc1ccc(NS(=O)(=O)c2ccc(C(=O)NCc3ccccn3)cc2)cc1	TAAR1 ag 70.6 (no result: GPR7 antag) | TAAR1 ag confirm 120.2 | Ga16 nonsel ag 58.6 | TAAR1 desensitize 67.3 | Ga16 antag count 29.6
CCC(C)COC(c1ccccc1)(c1ccccc1)C(Oc1nc(C)cc(C)n1)C(=O)O (stereo not drawn)	TAAR1 ag 80.5 | TAAR1 ag confirm 128.3 | Ga16 nonsel ag 85.5 | TAAR1 desensitize inactive | Ga16 antag count inactive
O=C(Cn1cnc2cc([N+](=O)[O-])ccc2c1=O)NCCc1ccc(F)cc1	none
COC(=O)c1c(C)[nH]c(C(=O)COc2ccc3ccc(=O)oc3c2)c1C	TAAR1 antag 50.9, TAAR1 ag 59.1 (no result: GPR7 antag) | TAAR1 ag confirm inactive | Ga16 nonsel ag 13.7 | TAAR1 desensitize 49.6 | Ga16 antag count 30.8
Cc1ccc(NC(=O)C2C3C=CC4(O3)C2C(=O)N(CCCN2CCCCC2)C4C(=O)NC2CCCCC2)cc1C (stereo not drawn)	none
